For eleven compounds, IC50 and inhibition results are on record in ChEMBL document CHEMBL3867444, “Design and synthesis of new potent PTP1B inhibitors with the skeleton of 2-substituted imino-3-substituted-5-heteroarylidene-1,3-thiazolidine-4-one: Part I” (Eur J Med Chem, 2016).

Assay [1] deals with T1, Tyrosine-protein phosphatase non-receptor type 1 (Homo sapiens, UniProt P18031).
T1 sequence (P18031 whole entry): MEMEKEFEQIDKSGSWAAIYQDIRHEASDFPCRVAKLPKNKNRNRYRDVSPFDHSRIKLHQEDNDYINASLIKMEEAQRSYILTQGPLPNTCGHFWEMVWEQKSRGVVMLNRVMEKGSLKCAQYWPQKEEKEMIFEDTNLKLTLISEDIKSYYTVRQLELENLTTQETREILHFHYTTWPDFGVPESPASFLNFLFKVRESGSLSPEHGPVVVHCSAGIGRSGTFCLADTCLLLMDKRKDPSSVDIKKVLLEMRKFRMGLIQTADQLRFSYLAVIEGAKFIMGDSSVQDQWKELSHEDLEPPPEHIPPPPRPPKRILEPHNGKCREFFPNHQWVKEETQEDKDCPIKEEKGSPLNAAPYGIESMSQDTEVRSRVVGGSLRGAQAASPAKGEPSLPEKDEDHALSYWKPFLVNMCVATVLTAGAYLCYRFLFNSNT
The assay can be described thus: Inhibition of PTP1B (unknown origin).

Assay [2] has as its target T2, M-phase inducer phosphatase 2 (Homo sapiens) (UniProt P30305).
T2 sequence (whole entry): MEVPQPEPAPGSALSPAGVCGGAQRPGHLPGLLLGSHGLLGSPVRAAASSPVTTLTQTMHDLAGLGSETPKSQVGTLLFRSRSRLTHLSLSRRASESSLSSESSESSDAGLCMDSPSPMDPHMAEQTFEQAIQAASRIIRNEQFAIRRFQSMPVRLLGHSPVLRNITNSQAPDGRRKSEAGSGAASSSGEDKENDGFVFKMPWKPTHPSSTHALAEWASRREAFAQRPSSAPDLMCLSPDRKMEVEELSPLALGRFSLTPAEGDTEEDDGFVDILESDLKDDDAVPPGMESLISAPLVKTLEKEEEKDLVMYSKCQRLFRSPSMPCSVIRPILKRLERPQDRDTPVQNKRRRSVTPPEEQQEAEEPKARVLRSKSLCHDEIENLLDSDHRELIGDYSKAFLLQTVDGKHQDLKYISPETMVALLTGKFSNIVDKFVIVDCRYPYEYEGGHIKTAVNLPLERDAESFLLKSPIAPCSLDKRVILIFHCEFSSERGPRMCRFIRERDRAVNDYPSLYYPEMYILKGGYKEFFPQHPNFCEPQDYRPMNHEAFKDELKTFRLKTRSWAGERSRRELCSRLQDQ
The assay can be described thus: Inhibition of human recombinant GST-tagged CDC25B assessed as reduction in dephosphorylation of florigenic phosphatase substrate at 5 ug/ml preincubated for 1 hr followed by substrate addition measured after 1 hr by fluorescence assay relative to control.

The target of assay [3] is T3, M-phase inducer phosphatase 2 (Homo sapiens, UniProt P30305).
T3 sequence (P30305 whole entry): T2 sequence (whole entry)
The assay is described as follows: Inhibition of human recombinant GST-tagged CDC25B assessed as reduction in dephosphorylation of florigenic phosphatase substrate preincubated for 1 hr followed by substrate addition measured after 1 hr by fluorescence assay. A digest of the protocol:
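Purified GST-CDC25B fusion protein was preincubated with compound for 1 h, then fluorescein diphosphate (5mM) was added. Fluorescence was read within the linear range of the reaction after 1 h at room temperature. Na₃VO₄ served as positive control and DMSO as negative control.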

In assay [4] the target is T4, Tyrosine-protein phosphatase non-receptor type 1 (Homo sapiens) (UniProt P18031).
T4 sequence (whole entry): T1 sequence (P18031 whole entry)
The assay can be described thus: Inhibition of human recombinant GST-tagged PTP1B catalytic domain expressed in Escherichia coli BL21-[…] plus (DE3) at 5 ug/ml using pNPP as substrate relative to control.

Assay [5] addresses T4, Tyrosine-protein phosphatase non-receptor type 1 (Homo sapiens). The assay is described as follows: Inhibition of human recombinant GST-tagged PTP1B catalytic domain expressed in Escherichia coli BL21-[…] plus (DE3) at 20 ug/ml using pNPP as substrate relative to control.
Assay [6] deals with T1, Tyrosine-protein phosphatase non-receptor type 1. The assay can be described thus: Inhibition of human recombinant GST-tagged PTP1B catalytic domain expressed in Escherichia coli BL21-[…] plus (DE3) using pNPP as substrate.

For `Cc1cc(I)cc2c1NC(c1cccc(N)c1)C1CC=CC21` (stereo not given), the IC50 (as a rule, the point on the concentration scale where inhibition reaches its midpoint) in assay [1] amounted to 7.5 µM.
As for `CC(C)N1C(=O)/C(=C/c2ccc(OCCN(C)c3ccccn3)cc2)S/C1=N\O`, the inhibition (in general, the drop in the measured response relative to a control, in per cent) in assay [2] is 98.5%; in assay [4] it was 19.3%; in assay [5] it was 67.5%. In addition, the half-maximal inhibitory concentration (IC50) in assay [3] is 2.47 µM.
Regarding `CCOC(=O)c1c(C)[nH]c(/C=C2\S/C(=N\c3ccc(OC)cc3)N(c3ccc(OC)cc3)C2=O)c1C`, the inhibition was 76.5% in assay [2], 47.7% in assay [4] and 98.7% in assay [5]. In addition, the IC50 in assay [3] stood at 2.74 µM.
`CCOC(=O)c1c(C)[nH]c(/C=C2\S/C(=N/O)N(C(C)C)C2=O)c1C`: the inhibition was 80.2% in assay [2], 49% in assay [4] and 95.8% in assay [5]. Further, the concentration for half-maximal inhibition (IC50) in assay [3] stood at 5.83 µM.
Regarding `CCOC(=O)c1c(C)[nH]c(/C=C2\S/C(=N\c3ccc(F)cc3)N(c3ccc(F)cc3)C2=O)c1C`, the inhibition in assay [2] was found to be 84.7%; in assay [4] it was 82.7%; in assay [5], 94.5%. Further, the values for the IC50 in assay [6] and in assay [3] were 6.09 µM and 2.87 µM, respectively.
For SODIUM ORTHOVANAD, the half-maximal inhibitory concentration (IC50) in assay [3] amounted to 0.91 µM.
`CCOC(=O)c1c(C)[nH]c(/C=C2\S/C(=N\c3ccc(C)cc3)N(c3ccc(C)cc3)C2=O)c1C`: the inhibition in assay [5] was 28.4%.
Take `CC/N=C1\S/C(=C\c2ccc(OCCN(C)c3ccccn3)cc2)C(=O)N1CC`: the inhibition in assay [5] was determined as 42.1%.
As for `CCOC(=O)c1c(C)[nH]c(/C=C2\S/C(=N\c3ccccc3)N(c3ccccc3)C2=O)c1C`, the inhibition was 83.7% in assay [2], 81.1% in assay [4] and 99.9% in assay [5]. Moreover, the IC50 came out at 8.66 µM in assay [6] and 1.66 µM in assay [3].
For the compound `CCOC(=O)c1c(C)[nH]c(/C=C2\S/C(=N\c3cccc(F)c3)N(c3cccc(F)c3)C2=O)c1C`, the inhibition in assay [2] amounted to 82.8%; in assay [4], 74.2%; in assay [5] it was 96.3%. Besides, the 50% inhibitory concentration (IC50) came to 6.83 µM in assay [6] and 3.39 µM in assay [3].
`CCOC(=O)c1c(C)[nH]c(/C=C2\S/C(=N\c3ccccc3F)N(c3ccccc3F)C2=O)c1C`: the values for the inhibition in assay [2], in assay [4] and in assay [5] were 64.2%, 45% and 98.3%, respectively. Also, the concentration for half-maximal inhibition (IC50) in assay [3] came to 3.66 µM.
